Data set [1] has as its target T1, Dihydrofolate reductase (Homo sapiens) (UniProt P00374).
T1 sequence (whole entry): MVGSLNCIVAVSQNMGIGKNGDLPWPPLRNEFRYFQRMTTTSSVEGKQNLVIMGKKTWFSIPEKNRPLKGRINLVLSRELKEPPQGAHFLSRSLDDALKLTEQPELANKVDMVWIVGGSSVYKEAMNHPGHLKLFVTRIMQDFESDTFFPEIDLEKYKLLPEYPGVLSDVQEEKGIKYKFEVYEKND
As to the kind of experiment: Inhibition of human DHFR-mediated reduction of cytochrome c at upto 500 uM. The method in brief: (§1)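 DHFR (T. brucei or human) activity followed by cytochrome c reduction coupled to enzymatic tetrahydrofolate production: 20 mM sodium citrate, 1 mM EDTA, H2F (4.4 μM), cytc (81 μM), NADPH (100 μM), pH 7.4. Absorbance at 550 nm read within the linear phase. Compounds tested up to 30 μM if PTR1 Kiapp below 1 μM, otherwise up to 500 μM.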

The target of data set [2] is Bifunctional dihydrofolate reductase-thymidylate synthase (Trypanosoma brucei brucei) (UniProt Q27783). Put plainly: Inhibition of Trypanosoma brucei DHFR-mediated reduction of cytochrome c at upto 500 uM. In outline: as §1
The target of data set [3] is T2, Pteridine reductase, putative (Trypanosoma brucei, UniProt Q581W1).
T2 sequence (Q581W1 whole entry): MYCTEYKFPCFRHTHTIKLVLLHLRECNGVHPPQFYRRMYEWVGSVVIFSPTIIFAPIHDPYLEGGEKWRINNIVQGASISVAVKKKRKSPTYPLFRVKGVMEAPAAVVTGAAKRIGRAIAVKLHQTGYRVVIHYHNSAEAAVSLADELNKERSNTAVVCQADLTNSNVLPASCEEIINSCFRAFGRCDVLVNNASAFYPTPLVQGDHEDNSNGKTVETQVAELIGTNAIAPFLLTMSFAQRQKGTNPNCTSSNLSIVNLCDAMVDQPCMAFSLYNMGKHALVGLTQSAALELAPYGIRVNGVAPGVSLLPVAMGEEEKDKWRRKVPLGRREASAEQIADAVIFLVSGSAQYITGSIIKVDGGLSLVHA
As to the kind of experiment: Apparent inhibition of Trypanosoma brucei pteridine reductase 1-mediated reduction of cytochrome c. To be noted: read-out: Ki(app). The method in brief: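 TbPTR1 activity read through cytochrome c reduction coupled to enzymatic H4B formation. Absorbance at 550 nm read within the linear phase. Kiapp derived by fitting a modified Morrison equation.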

Data set [4] addresses T3, Pteridine reductase, putative (Trypanosoma brucei) (UniProt Q581W1).
T3 sequence (whole entry): T2 sequence (Q581W1 whole entry)
Put plainly: Inhibition of Trypanosoma brucei pteridine reductase 1 at 100 uM. The method in brief:
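TbPTR1 activity followed by cytochrome c reduction coupled to enzymatic tetrahydrobiopterin production: 20 mM sodium citrate, 1 mM EDTA, H2B (0.35 μM), cytc (81 μM), NADPH (100 μM), pH 6.0. Absorbance at 550 nm read within the linear phase. Fragment hits tested once at 100 μM as percent inhibition.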

Data set [5] concerns the target T1, Dihydrofolate reductase (Homo sapiens). As to the kind of experiment: Inhibition of human DHFR-mediated reduction of cytochrome c at upto 30 uM. In outline:
as §1

Data set [6] deals with Bifunctional dihydrofolate reductase-thymidylate synthase (Trypanosoma brucei brucei) (UniProt Q27783). As to the kind of experiment: Inhibition of Trypanosoma brucei DHFR-mediated reduction of cytochrome c at upto 30 uM. The method in brief:
as §1

The nature of data set [7]: Distribution coefficient, log D of the compound. Format: physicochemical. The following applies: octanol/water.
Data set [8] concerns Trypanosoma brucei. Put plainly: Antitrypanosomal activity against Trypanosoma brucei by cell culture assay. Format: functional, organism-based.

Structures are written as SMILES. Calls of active or inactive are those of the source. The rule behind the calls is not given here.

Sequence of Bifunctional dihydrofolate reductase-thymidylate synthase (Trypanosoma brucei brucei) (Q27783 whole entry, looked up): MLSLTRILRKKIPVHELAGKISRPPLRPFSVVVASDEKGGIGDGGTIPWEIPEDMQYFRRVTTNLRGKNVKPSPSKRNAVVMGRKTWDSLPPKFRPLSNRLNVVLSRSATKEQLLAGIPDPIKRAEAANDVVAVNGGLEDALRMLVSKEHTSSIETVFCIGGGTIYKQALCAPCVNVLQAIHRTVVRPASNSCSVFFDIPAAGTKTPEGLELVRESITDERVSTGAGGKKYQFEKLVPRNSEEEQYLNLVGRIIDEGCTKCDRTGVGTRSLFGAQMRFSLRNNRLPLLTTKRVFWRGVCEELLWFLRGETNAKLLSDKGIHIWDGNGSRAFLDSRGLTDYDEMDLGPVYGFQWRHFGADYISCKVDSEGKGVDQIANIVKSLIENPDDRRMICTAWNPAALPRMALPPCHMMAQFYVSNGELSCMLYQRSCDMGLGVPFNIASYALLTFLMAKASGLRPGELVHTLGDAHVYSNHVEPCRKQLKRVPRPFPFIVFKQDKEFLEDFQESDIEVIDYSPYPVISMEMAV

For the molecule `Cc1cccc(-c2ccc3nc(N)[nH]c3c2)c1`, the inhibition entry in data set [1] and in data set [2] was “inactive” in each case. In addition, the Ki in data set [3] stood at 9.8 µM. Turning to `Cc1[nH]c(=O)[nH]c(=O)c1Cc1ccccc1`, the inhibition in data set [4] is -0.3%.

Take `CNc1nc(N)c(C(=O)C(C)(C)C)s1`: the inhibition in data set [4] is 23%. Same read-out and setting: the figure for `O=c1[nH]cc(COCc2ccccc2)c(=O)[nH]1` is 5.7%; for `Nc1nc(Cc2nnc(N)[nH]2)n[nH]1` it is 11.4%. On to `COC(=O)c1ccc2nc(N)sc2c1`, for which the inhibition entry in data set [1] and in data set [2] was “inactive” in each case. Besides, the Ki in data set [3] is 21.1 µM. Regarding `Nc1nc(-c2ccncc2)cs1`, in data set [4], the inhibition was found to be 31.3%. The same measure, in the same setting: the figure for `Nc1nc(-c2ccccc2Cl)n[nH]1` is 9.3%. On to `Nc1nc2ccccc2n1Cc1ccc(Cl)c(Cl)c1`, for which the inhibition entry in data set [5] and in data set [6] was “inactive” each time. Further, the Ki in data set [3] amounted to 0.4 µM. In the case of `Nc1nc2cccc(-c3ccccc3)c2n1Cc1ccc(Cl)c(Cl)c1`, the inhibition result in data set [5] and in data set [6] was “inactive” in each case. The same molecule returned a logD in data set [7] of 3.7. Moreover, the Ki in data set [3] amounted to 0.007 µM. The EC50 in data set [8] came out at 10 µM. With `N#Cc1ccc(CSc2nnc(N)s2)cc1`, in data set [4], the inhibition amounted to 23.1%. Same read-out and setting: the figure for `Cc1ccc(CNc2n[nH]c(N)n2)cc1` is 44.2%. The same measure, in the same setting: the figure for `OCCNc1ncnc2[nH]cnc12` is 5.9%; for `O=C(Cc1ccccc1Cl)Nc1c[nH]c(=O)[nH]c1=O` it is 21%; for `Nc1nnc(-c2ccc(Cl)cc2Cl)[nH]1` it is 18.8%. Still for that read-out and setting: the figure for `Cc1ccc(-c2n[nH]c(N)n2)cc1` is 20.2%; for `Cc1cc(C)n(-c2cc(=O)[nH]c(=O)[nH]2)n1` it is -4%. As for `CCc1n[nH]c(N)n1`, in data set [4], the inhibition is -3.5%. Still for that read-out and setting: the figure for `O=C(Nc1ncnc2nc[nH]c12)c1ccccc1` is 4.5%; for `CC(C)CSc1n[nH]c(N)n1` it is 0.9%; for `O=C(Nc1c[nH]c(=O)[nH]c1=O)c1ccccc1F` it is 7.9%. Regarding `O=c1[nH]cc(/N=C/c2ccc(Br)cc2)c(=O)[nH]1`, the inhibition in data set [4] turned out to be 4.5%. The same measure, in the same setting: the figure for `Nc1nc(C2CCCCC2)n[nH]1` is 45.1%; for `Nc1nc(CNC(=O)c2ccccc2)n[nH]1` it is 10.7%.

On to `Oc1ncc(/N=C/c2ccccc2)c(O)n1`, for which the inhibition in data set [4] is 22.8%. Still for that read-out and setting: the result for `Nc1nnc(SCC(=O)NCc2ccc3c(c2)OCO3)[nH]1` reads 38.5%; that for `CC(C)CC(=O)Nc1c[nH]c(=O)[nH]c1=O`, 5%. With `CC(C)c1n[nH]c(N)n1`, the inhibition in data set [4] was 3.9%. Consider `Nc1nc2ccc(C(=O)N3CCCCC3)cc2s1`, for which the inhibition result in data set [1] and in data set [2] was “inactive” each time. Besides, in data set [4], the inhibition came out at 49.9%. In addition, the Ki in data set [3] was 141 µM. With `Nc1nc(SCC(=O)NCc2ccco2)n[nH]1`, the inhibition in data set [4] was found to be 3.3%.

On to `O=c1cc(Nc2ccc(Cl)cc2)[nH]c(=O)[nH]1`, for which, in data set [4], the inhibition was found to be 11.8%. With `COc1ccccc1-c1nnc(N)[nH]1`, in data set [4], the inhibition turned out to be 19.8%. Turning to `c1nc(NCC2CCCO2)c2nc[nH]c2n1` (centres undefined), in data set [4], the inhibition was found to be 25.1%. Take `CCCOc1cccc2nc(N)n(Cc3ccc(Cl)c(Cl)c3)c12`: the inhibition entry in data set [5] and in data set [6] was “inactive” throughout. The Ki in data set [3] was determined as 0.047 µM. As for `Nc1nc(CCc2n[nH]c(N)n2)n[nH]1`, in data set [4], the inhibition came to 6.9%. Take `Nc1nc2ccc(Cl)cc2[nH]1`: the result in data set [1] was inactive. The inhibition result in data set [2] is “inactive”. Further, in data set [4], the inhibition was 72.3%. Besides, the Ki in data set [3] was determined as 10.6 µM. Turning to `Nc1nc(-c2ccc3c(c2)CCC3)cs1`, the inhibition in data set [4] is 32.3%. `CNc1nc(N)c(C(=O)c2ccccc2)s1`: the inhibition in data set [4] was 18.1%. `Nc1nc2cccc(Cl)c2n1Cc1ccc(Cl)c(Cl)c1`: the inhibition entry in data set [5] and in data set [6] was “inactive” in each case. Besides, the Ki in data set [3] was found to be 0.51 µM. As for `Nc1nc(NCc2ccc(F)cc2)n[nH]1`, the inhibition in data set [4] worked out at 19.3%. With `Nc1nc2ccccc2[nH]1`, the inhibition result in data set [1] and in data set [2] was “inactive” throughout. Besides, the Ki in data set [3] worked out at 288 µM. For the molecule `CCn1c(N)nc2ccccc21`, the inhibition entry in data set [1] and in data set [2] was “inactive” in each case. The Ki in data set [3] was over 200 µM. Turning to `Nc1nc2ccccc2n1CCc1ccccc1`, the inhibition result in data set [1] and in data set [2] was “inactive” in each case. Take `Cc1ccc(CSc2n[nH]c(N)n2)c(C)c1`: the inhibition in data set [4] worked out at 17.6%. As to `Nc1nc(-c2ccc(Br)cc2)n[nH]1`, in data set [4], the inhibition is -0.8%.

Turning to `Nc1nc(-c2ccc(O)cc2)cs1`, the inhibition in data set [4] was 43.2%. As to `CC(Nc1c[nH]c(=O)[nH]c1=O)c1ccccc1` (centres undefined), the inhibition in data set [4] is 17.4%. In the case of `O=c1[nH]c(=O)c2c(-c3ccccc3)csc2[nH]1`, the inhibition in data set [4] was determined as 36.3%. Still for that read-out and setting: the figure for `c1ccc(CCNc2ncnc3[nH]cnc23)cc1` is 66.4%.

Source of the values: ChEMBL document CHEMBL1137778, “One scaffold, three binding modes: novel and selective pteridine reductase 1 inhibitors derived from fragment hits discovered by virtual screening” (J Med Chem, 2009).
